Assays:
[1] = Cytotoxicity against human MML1 cells assessed as decrease in cell viability after 48 hrs by MTT assay; assay type: functional, cell-based
[2] = test system: MDA-MB-231; assay: Cytotoxicity against human MDA-MB-231 cells assessed as cell viability at 18 uM after 48 hrs by MTT assay; assay type: functional; settings: MDA-MB-231, 48 h, read-out: Activity
[3] = test system: A549; assay: Cytotoxicity against human A549 cells assessed as cell viability at 18 uM after 48 hrs by MTT assay; assay type: functional; settings: A549, 48 h, read-out: Activity
[4] = test system: BXPC-3; assay: Cytotoxicity against human BxPC3 cells assessed as decrease in cell viability after 48 hrs by MTT assay; assay type: functional, cell-based; settings: BXPC-3, 48 h
[5] = Cmax in mouse at 100 mg/kg, po by HPLC method; assay type: ADME, organism-based; design: dose 100 mg/kg, route oral; settings: in vivo
Method in brief: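 For oral dosing, polyphenol was dissolved in a self-microemulsifying delivery system: 60% surfactant (emulsifier OP:Cremophor EL 1:1), 30% cosurfactant (PEG 400) and 10% oil (ethyl oleate). Total volume given was never above 100 μL. Plasma levels were quantified by previously described methods.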

[6] = test system: PANC-1; assay: Cytotoxicity against human PANC1 cells assessed as cell viability at 18 uM after 48 hrs by MTT assay; assay type: functional; settings: PANC-1, 48 h, read-out: Activity
[7] = Plasma concentration in mouse at 10 mg/kg, iv at 60 mins by LC-MS/MS method; assay type: ADME, organism-based
Method in brief: (§1)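 For IV dosing, compound dissolved in DMSO:ethanol (2:1), total volume no more than 30 μL. For oral dosing, compound given in a self-microemulsifying delivery system (60% surfactant, emulsifier OP:Cremophor EL 1:1; 30% PEG 400; 10% ethyl oleate), total volume no more than 100 μL. Plasma levels measured by previously described methods.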

[8] = Tmax in mouse at 10 mg/kg, iv by LC-MS/MS method; assay type: ADME, organism-based; settings: in vivo; method in brief: as §1
[9] = test system: COLO 201; assay: Cytotoxicity against human COLO201 cells assessed as cell viability at 18 uM after 48 hrs by MTT assay; assay type: functional; settings: COLO 201, 48 h, read-out: Activity
[10] = test system: SK-MEL-2; assay: Cytotoxicity against human SK-MEL-2 cells assessed as decrease in cell viability after 48 hrs by MTT assay; assay type: functional, cell-based; settings: SK-MEL-2, 48 h
[11] = test system: LN-229; assay: Cytotoxicity against human LN229 cells assessed as cell viability at 18 uM after 48 hrs by MTT assay; assay type: functional; settings: LN-229, 48 h, read-out: Activity
[12] = test system: SK-MEL-2; assay: Cytotoxicity against human SK-MEL-2 cells assessed as cell viability at 18 uM after 48 hrs by MTT assay; assay type: functional; settings: SK-MEL-2, 48 h, read-out: Activity
[13] = Tmax in mouse at 100 mg/kg, po by HPLC method; assay type: ADME, organism-based; settings: in vivo
Method in brief: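 Given orally in a self-microemulsifying delivery system (60% surfactant, emulsifier OP:Cremophor EL 1:1; 30% PEG 400 cosurfactant; 10% ethyl oleate oil), total volume no more than 100 μL. Plasma levels measured by previously described methods.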

[14] = test system: A549; assay: Cytotoxicity against human A549 cells assessed as decrease in cell viability after 48 hrs by trypan blue exclusion and LDH release; settings: A549, 48 h
[15] = test system: COLO 201; assay: Cytotoxicity against human COLO201 cells assessed as decrease in cell viability after 48 hrs by trypan blue exclusion and LDH release; settings: COLO 201, 48 h
[16] = test system: NCI-H460; assay: Cytotoxicity against human NCI-H460 cells assessed as cell viability at 18 uM after 48 hrs by MTT assay; assay type: functional; settings: NCI-H460, 48 h, read-out: Activity
[17] = test system: BXPC-3; assay: Cytotoxicity against human BxPC3 cells assessed as cell viability at 18 uM after 48 hrs by MTT assay; assay type: functional; settings: BXPC-3, 48 h, read-out: Activity
[18] = test system: U-87 MG; assay: Cytotoxicity against human U87 cells assessed as cell viability at 18 uM after 48 hrs by MTT assay; assay type: functional, U-87MG ATCC; settings: read-out: Activity
[19] = test system: LN-229; assay: Cytotoxicity against human LN229 cells assessed as decrease in cell viability after 48 hrs by trypan blue exclusion and LDH release; settings: LN-229, 48 h
[20] = test system: PANC-1; assay: Cytotoxicity against human PANC1 cells assessed as decrease in cell viability after 48 hrs by MTT assay; assay type: functional, cell-based; settings: PANC-1, 48 h
[21] = test system: Lipid bilayer; assay: Induction of DOPC/n-decane bilayer property changes assessed as concentration required to double gramicidin-induced quencher influx rate by […]
[22] = test system: T47D; assay: Cytotoxicity against human T47D cells assessed as cell viability at 18 uM after 48 hrs by MTT assay; assay type: functional; settings: read-out: Activity
[23] = test system: T47D; assay: Cytotoxicity against human T47D cells assessed as decrease in cell viability after 48 hrs by trypan blue exclusion and LDH release
[24] = test system: U-87 MG; assay: Cytotoxicity against human U87 cells assessed as decrease in cell viability after 48 hrs by trypan blue exclusion and LDH release
[25] = test system: HT-29; assay: Cytotoxicity against human HT-29 cells assessed as decrease in cell viability after 48 hrs by trypan blue exclusion and LDH release; settings: HT-29, 48 h
[26] = test system: HT-29; assay: Cytotoxicity against human HT-29 cells assessed as cell viability at 18 uM after 48 hrs by MTT assay; assay type: functional; settings: HT-29, 48 h, read-out: Activity
[27] = Cytotoxicity against human MML1 cells assessed as cell viability at 18 uM after 48 hrs by MTT assay; assay type: functional; settings: read-out: Activity
[28] = test system: MDA-MB-231; assay: Cytotoxicity against human MDA-MB-231 cells assessed as decrease in cell viability after 48 hrs by trypan blue exclusion and LDH release; settings: MDA-MB-231, 48 h
[29] = test system: NCI-H460; assay: Cytotoxicity against human NCI-H460 cells assessed as decrease in cell viability after 48 hrs by MTT assay; assay type: functional, cell-based; settings: NCI-H460, 48 h
[30] = Plasma concentration in mouse at 100 mg/kg, po at 60 mins by LC-MS/MS method; assay type: ADME, organism-based; method in brief: as §1
[31] = Cmax in mouse at 10 mg/kg, iv by LC-MS/MS method; assay type: ADME, organism-based; design: dose 10 mg/kg, route intravenous; settings: in vivo
Method in brief: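 Mouse iv dosing used polyphenol dissolved in DMSO:ethanol (2:1), with total injected volume never above 30 μL. Plasma levels were measured by previously described methods.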

[32] = test system: LN-229; assay: Cytotoxicity against human LN229 cells assessed as cell viability at 16 uM after 48 hrs by MTT assay; assay type: functional; settings: LN-229, 48 h, read-out: Activity
[33] = test system: BXPC-3; assay: Cytotoxicity against human BxPC3 cells assessed as cell viability at 16 uM after 48 hrs by MTT assay; assay type: functional; settings: BXPC-3, 48 h, read-out: Activity
[34] = test system: COLO 201; assay: Cytotoxicity against human COLO201 cells assessed as cell viability at 16 uM after 48 hrs by MTT assay; assay type: functional; settings: COLO 201, 48 h, read-out: Activity
[35] = test system: PANC-1; assay: Cytotoxicity against human PANC1 cells assessed as cell viability at 16 uM after 48 hrs by MTT assay; assay type: functional; settings: PANC-1, 48 h, read-out: Activity
[36] = Cytotoxicity against human MML1 cells assessed as cell viability at 16 uM after 48 hrs by MTT assay; assay type: functional; settings: read-out: Activity
[37] = test system: SK-MEL-2; assay: Cytotoxicity against human SK-MEL-2 cells assessed as cell viability at 16 uM after 48 hrs by MTT assay; assay type: functional; settings: SK-MEL-2, 48 h, read-out: Activity
[38] = test system: HT-29; assay: Cytotoxicity against human HT-29 cells assessed as cell viability at 16 uM after 48 hrs by MTT assay; assay type: functional; settings: HT-29, 48 h, read-out: Activity
[39] = test system: A549; assay: Cytotoxicity against human A549 cells assessed as cell viability at 16 uM after 48 hrs by MTT assay; assay type: functional; settings: A549, 48 h, read-out: Activity
[40] = test system: T47D; assay: Cytotoxicity against human T47D cells assessed as cell viability at 16 uM after 48 hrs by MTT assay; assay type: functional; settings: read-out: Activity
[41] = test system: NCI-H460; assay: Cytotoxicity against human NCI-H460 cells assessed as cell viability at 16 uM after 48 hrs by MTT assay; assay type: functional; settings: NCI-H460, 48 h, read-out: Activity
[42] = test system: MDA-MB-231; assay: Cytotoxicity against human MDA-MB-231 cells assessed as cell viability at 16 uM after 48 hrs by MTT assay; assay type: functional; settings: MDA-MB-231, 48 h, read-out: Activity
[43] = test system: U-87 MG; assay: Cytotoxicity against human U87 cells assessed as cell viability at 16 uM after 48 hrs by MTT assay; assay type: functional, U-87MG ATCC; settings: read-out: Activity
[44] = Displacement of [3H]resveratrol from Sprague-Dawley rat brain plasma membranes after 1 hr by beta counting method; assay type: cell membranes

Question: For `O=c1c(-c2ccc(O)cc2)coc2cc(O)cc(O)c12` [GENISTEIN], which IC50 [1] is on record?
Answer: The IC50 was 42 µM.

Question: And the viability at 18 µM [2]?
Answer: Its viability at 18 µM is 91%.

Question: And the viability at 18 µM [3]?
Answer: The viability at 18 µM was 107%.

Question: What about the IC50 [4] of the same compound?
Answer: Its IC50 is 79 µM.

Question: And the Cmax [5]?
Answer: The Cmax was 17 µM.

Question: What about the viability at 18 µM [6] of the same compound?
Answer: Its viability at 18 µM is 99%.

Question: What about the concentration at 1 h [7] of the same compound?
Answer: The concentration at 1 h was less than 1 µM.

Question: What about the Tmax [8] of the same compound?
Answer: The Tmax was 5 min.

Question: What about the viability at 18 µM [9] of the same compound?
Answer: The viability at 18 µM was 100%.

Question: What about the IC50 [10] of the same compound?
Answer: Its IC50 is 36 µM.

Question: And the viability at 18 µM [11]?
Answer: Its viability at 18 µM is 100%.

Question: And the viability at 18 µM [12]?
Answer: The viability at 18 µM was 105%.

Question: What about the Tmax [13] of the same compound?
Answer: The Tmax was 10 min.

Question: And the IC50 [14]?
Answer: The IC50 was 64 µM.

Question: What about the IC50 [15] of the same compound?
Answer: The IC50 was 73 µM.

Question: What about the viability at 18 µM [16] of the same compound?
Answer: The viability at 18 µM was 102%.

Question: And the viability at 18 µM [17]?
Answer: The viability at 18 µM was 96%.

Question: And the viability at 18 µM [18]?
Answer: The viability at 18 µM was 98%.

Question: What about the IC50 [19] of the same compound?
Answer: Its IC50 is 44 µM.

Question: What about the IC50 [20] of the same compound?
Answer: The IC50 was 87 µM.

Question: What about the Activity [21] of the same compound?
Answer: Its Activity is 26.7 µM.

Question: What about the viability at 18 µM [22] of the same compound?
Answer: The viability at 18 µM was 93%.

Question: What about the IC50 [23] of the same compound?
Answer: Its IC50 is 48 µM.

Question: And the IC50 [24]?
Answer: The IC50 was 55 µM.

Question: And the IC50 [25]?
Answer: The IC50 was 50 µM.

Question: What about the viability at 18 µM [26] of the same compound?
Answer: Its viability at 18 µM is 104%.

Question: And the viability at 18 µM [27]?
Answer: Its viability at 18 µM is 104%.

Question: What about the IC50 [28] of the same compound?
Answer: The IC50 was 43 µM.

Question: What about the IC50 [29] of the same compound?
Answer: Its IC50 is 47 µM.

Question: What about the concentration at 1 h [30] of the same compound?
Answer: Its concentration at 1 h is less than 1 µM.

Question: And the Cmax [31]?
Answer: Its Cmax is 35 µM.

Question: What does the source list for `Oc1ccc(/C=C/c2cc(O)cc(O)c2)cc1` [RESVERATROL]?
Answer: IC50 [1]: 12 µM; viability at 16 µM [32]: 102%; viability at 16 µM [33]: 98%; IC50 [4]: 14 µM; viability at 16 µM [34]: 96%; Cmax [5]: 11 µM; concentration at 1 h [7]: < 1 µM; Tmax [8]: 5 min; IC50 [10]: 14 µM; viability at 16 µM [35]: 105%; viability at 16 µM [36]: 94%; viability at 16 µM [37]: 95%; viability at 16 µM [38]: 98%; Tmax [13]: 10 min; viability at 16 µM [39]: 93%; IC50 [14]: 16 µM; IC50 [15]: 37 µM; IC50 [19]: 11 µM; viability at 16 µM [40]: 99%; viability at 16 µM [41]: 94%; IC50 [20]: 39 µM; Activity [21]: 11.3 µM; viability at 16 µM [42]: 95%; IC50 [23]: 25 µM; viability at 16 µM [43]: 99%; IC50 [24]: 20 µM; IC50 [25]: 27 µM; IC50 [28]: 15 µM; Ki [44]: 0.102 µM; IC50 [29]: 12 µM; concentration at 1 h [30]: < 1 µM; Cmax [31]: 32 µM

Reference: ChEMBL document CHEMBL4184147, “Polyphenolic Phytochemicals in Cancer Prevention and Therapy: Bioavailability versus Bioefficacy” (J Med Chem, 2017)
